Measurements reported in ChEMBL document CHEMBL1143052, “Synthesis, antimicrobial, and QSAR studies of substituted benzamides” (2007).

What was measured:
[1] = tested on: Escherichia coli; test: Antibacterial activity against Escherichia coli MTCC 1652 after 24 hrs; assay type: functional
Summary of the method: (§1)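 Serial broth dilution in double-strength nutrient broth-I.P. Bacteria were grown for 24 h at 37 °C. A DMSO stock was diluted into 1 mL broth tubes to span 5–0.156, then inoculated with a saline suspension of the organism. Tubes were incubated at 37 °C for 24 h and MIC was read. Extra dilutions of the stock then set the exact MIC.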

[2] = tested on: Staphylococcus aureus; test: Antibacterial activity against Staphylococcus aureus MTCC 2901 after 24 hrs
[3] = tested on: Aspergillus parasiticus; test: Antifungal activity against Aspergillus parasiticus MTCC 8189 by serial dilution method; assay type: functional
Summary of the method: (§2)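 Broth serial dilution against the fungus in Sabouraud dextrose broth-I.P., run like the antibacterial assay. Compounds came from a DMSO stock, and MIC was determined.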

[4] = tested on: Bacillus subtilis; test: Antibacterial activity against Bacillus subtilis MTCC 2063 after 24 hrs; assay type: functional; summary of the method: as §1
[5] = tested on: Aspergillus ficuum; test: Antifungal activity against Aspergillus ficuum MTCC 8184 by serial dilution method; assay type: functional; summary of the method: as §2

SMILES | pMIC, log(1/MIC) [1] | -log(1/MIC) [2] | -log(1/MIC) [3] | pMIC, log(1/MIC) [4] | -log(1/MIC) [5] | -log(1/MIC) [1]
O=C(Nc1ccccc1O)c1ccccc1Cl | 1.2 | 1.3 | 1.3 | 1 | 1.6 | 
COC(=O)c1cccc(O)c1NC(=O)c1ccccc1OCc1ccccc1 | 1.35 | 1.48 | 1.83 | 1.48 | 1.78 | 
O=C(Nc1ccc(O)cc1)c1cc([N+](=O)[O-])ccc1Cl | 1.27 | 1.37 | 1.58 | 1.27 | 1.58 | 
COc1cccc(C(=O)Nc2ccc(O)cc2)c1[N+](=O)[O-] | 1.26 | 1.36 | 1.53 | 1.26 | 1.36 | 
Cc1cccc(C(=O)Nc2ccccc2O)c1 | 1.26 | 1.16 | 1.3 | 0.96 | 1.56 | 
O=C(Nc1ccccc1O)c1c(O)ccc2ccccc12 | 1.29 | 1.23 | 1.35 | 1.35 | 1.65 | 
O=C(/C=C/c1ccccc1)Nc1ccc(O)cc1 | 1.16 | 1.28 | 1.58 | 0.98 | 1.58 | 
O=C(Nc1ccccc1O)c1ccc2ccccc2c1O | 1.21 | 1.25 | 1.62 | 1.2 | 1.58 | 
O=C(Nc1ccc(O)cc1)c1ccccc1 | 1.23 | 1.23 | 1.24 | 0.93 | 1.53 | 
O=C(Nc1ccccc1O)c1cc([N+](=O)[O-])ccc1Cl | 1.2 | 1.26 | 1.52 | 1.07 | 1.67 | 
O=C(Nc1ccccc1)c1ccccc1OCc1ccccc1 | 1.3 | 1.39 | 1.69 | 1.3 | 1.69 | 
O=C(Nc1ccc(O)cc1)c1cc([N+](=O)[O-])cc([N+](=O)[O-])c1 | 1.38 | 1.38 | 1.69 | 1.38 | 1.69 | 
O=C(Nc1ccccc1)c1c(O)ccc2ccccc12 | 1.35 | 1.35 | 1.65 | 1.35 | 1.65 | 
O=C(Nc1ccccc1O)c1cc([N+](=O)[O-])cc([N+](=O)[O-])c1 | 1.38 | 1.38 | 1.69 | 1.38 | 1.58 | 
O=C(O)c1cn(C2CC2)c2cc(N3CCNCC3)c(F)cc2c1=O [CIPROFLOXACIN] |  | 3.33 |  | 3.33 |  | 3.33
O=C(Nc1ccc(O)cc1)c1ccccc1O [OSALMID] | 1.2 | 1.26 | 1.26 | 0.96 | 1.56 | 
O=C(O)c1ccccc1O [SALICYLIC ACID] |  |  | 3.1 |  | 3.1 | 

Now from value to compound:

pMIC, log(1/MIC) [1] | -log(1/MIC) [2] | -log(1/MIC) [3] | pMIC, log(1/MIC) [4] | -log(1/MIC) [5] | -log(1/MIC) [1] | SMILES
1.17 | 1.3 | 1.31 | 1 | 1.6 |  | O=C(Nc1ccc(O)cc1)c1ccccc1Cl
1.23 | 1.11 | 1.23 | 0.93 | 1.43 |  | O=C(Nc1ccccc1O)c1ccccc1
1.17 | 1.26 | 1.3 | 1.13 | 1.44 |  | O=C(Nc1ccccc1)c1ccc2ccccc2c1O
1.2 | 1.26 | 1.26 | 1.04 | 1.56 |  | Cc1cccc(C(=O)Nc2ccc(O)cc2)c1
1.2 | 1.16 | 1.26 | 0.96 | 1.56 |  | Cc1ccc(C(=O)Nc2ccccc2O)cc1
1.2 | 1.16 | 1.3 | 1.1 | 1.6 |  | O=C(Nc1ccccc1O)c1cccc(Cl)c1
1.41 | 1.41 | 1.71 | 1.41 | 1.71 |  | COc1cccc(C(=O)Nc2ccccc2O)c1[N+](=O)[O-]
1.26 | 1.26 | 1.32 | 0.96 | 1.56 |  | Cc1ccc(C(=O)Nc2ccc(O)cc2)cc1
1.2 | 1.35 | 1.42 | 1.15 | 1.55 |  | O=C(Nc1ccccc1)c1cc([N+](=O)[O-])ccc1Cl
1.17 | 1.3 | 1.3 | 1 | 1.6 |  | O=C(Nc1ccc(O)cc1)c1cccc(Cl)c1
1.12 | 1.26 | 1.2 | 0.96 | 1.45 |  | O=C(Nc1ccccc1O)c1ccccc1O
1.35 | 1.23 | 1.65 | 1.35 | 1.65 |  | O=C(Nc1ccc(O)cc1)c1c(O)ccc2ccccc12
1.22 | 1.32 | 1.62 | 1.25 | 1.57 |  | O=C(Nc1ccc(O)cc1)c1ccc2ccccc2c1O
